Measurements as given in ChEMBL document CHEMBL1148744, “Synthesis and antiviral and cytostatic evaluations of the new C-5 substituted pyrimidine and furo[2,3-d]pyrimidine 4',5'-didehydro-L-ascorbic acid derivatives” (J Med Chem, 2007).
pEC50: −log10 of the molar value. Values after ≈ are worked out from the molar mass of the structure shown.

Assays:
[1] = system: Vesicular stomatitis virus; assay: Antiviral activity against VSV in HeLa cells assessed as reduction of virus-induced cytopathogenicity; assay type: functional
Human respirovirus 3 = assay: Antiviral activity against Parainfluenza 3 virus in Vero cells assessed as reduction of virus-induced cytopathogenicity; assay type: functional
[2] = system: Mammalian orthoreovirus 1; assay: Antiviral activity against Reovirus 1 in Vero cells assessed as reduction of virus-induced cytopathogenicity; assay type: functional
[3] = system: Respiratory syncytial virus; assay: Antiviral activity against RSV in HeLa cells assessed as reduction of virus-induced cytopathogenicity; assay type: functional; conditions: human respiratory syncytial virus
Sindbis virus = assay: Antiviral activity against Sindbis virus in Vero cells assessed as reduction of virus-induced cytopathogenicity; assay type: functional
Coxsackievirus B4 = assay: Antiviral activity against Coxsackie virus B4 in Vero cells assessed as reduction of virus-induced cytopathogenicity; assay type: functional; conditions: Enterovirus B
Punta Toro virus = assay: Antiviral activity against Punta Toro virus in Vero cells assessed as reduction of virus-induced cytopathogenicity; assay type: functional
[4] = Cytotoxicity against human HEL cells assessed as alteration in cell morphology; assay type: cell-based
Summary of the method: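 Confluent human embryonic lung (HEL) fibroblast cultures were exposed to a range of compound concentrations. Cells were examined microscopically for any detectable change in normal morphology. The minimum cytotoxic concentration (MCC) was the lowest concentration causing such a change.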

[5] = Cytotoxicity against human HEL cells assessed as reduction of cell growth; assay type: cell-based
Summary of the method: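 HEL cells were seeded at 5 × 10^3 cells/well and allowed to proliferate for 24 h. Medium with graded compound concentrations was then added, followed by 3 days at 37 °C. Cell number was counted with a Coulter counter.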

Human alphaherpesvirus 3 [6] = assay: Antiviral activity against thymidine kinase-positive VZV OKA in human HEL cells after 7 days; assay type: functional, organism-based; conditions: Human alphaherpesvirus 3, OKA, 168 h
Human alphaherpesvirus 3 [7] = assay: Antiviral activity against thymidine kinase deficient VZV 07/1 in human HEL cells after 7 days; assay type: functional, organism-based; conditions: Human alphaherpesvirus 3, 07/1, HEL, 168 h
Human alphaherpesvirus 2 = assay: Antiviral activity against HSV2 G in HEL cells assessed as reduction of virus-induced cytopathogenicity; assay type: functional; conditions: Human alphaherpesvirus 2, G
Human alphaherpesvirus 1 = assay: Antiviral activity against HSV1 KOS in HEL cells assessed as reduction of virus-induced cytopathogenicity; assay type: functional; conditions: Human alphaherpesvirus 1, KOS
Human betaherpesvirus 5 [8] = assay: Antiviral activity against CMV AD169 in human HEL cells after 7 days; assay type: functional, organism-based; conditions: Human betaherpesvirus 5, AD169, HEL, 168 h
Summary of the method: (§1)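 Confluent HEL fibroblasts were infected at 100 PFU per well. After 2 h, residual virus was removed and cells were kept in MEM with serial compound concentrations for 7 days at 37 °C. Cytopathogenicity or plaques were scored microscopically after ethanol fixation and Giemsa staining.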

Human betaherpesvirus 5 [9] = assay: Antiviral activity against CMV Davis in human HEL cells after 7 days; assay type: functional, organism-based; conditions: Human betaherpesvirus 5, Davis, 168 h; summary of the method: as §1

Nc1ncnc2c1ncn2C[C@H](O)CO [(S)-DHPA] gave an MIC [1] greater than 250 µM, an MIC (Human respirovirus 3) of 50 µM (≈ 10.5 µg/mL) and an MIC [2] of 250 µM (≈ 52.3 µg/mL). The MIC [3] was greater than 250 µM, the MIC (Sindbis virus) was greater than 250 µM and the MIC (Coxsackievirus B4) was greater than 250 µM. It also gave an MIC (Punta Toro virus) greater than 250 µM.

O=C1O/C(=C\Cn2cc3cc(CCc4ccccc4)oc3nc2=O)C(OCc2ccccc2)=C1OCc1ccccc1 showed an MCC [4] of 100 µM.

In the case of Cc1ccc(-c2cc3cn(C/C=C4\OC(=O)C(OCc5ccccc5)=C4OCc4ccccc4)c(=O)nc3o2)cc1, the MCC [4] was 100 µM.

For CCCCCC(O)c1cc2cn(C/C=C3\OC(=O)C(OCc4ccccc4)=C3OCc3ccccc3)c(=O)nc2o1 (stereo unspecified), the MCC [4] was no less than 100 µM.

O=c1[nH]c(=O)n([C@H]2C[C@H](O)[C@@H](CO)O2)cc1/C=C/Br [BRIVUDINE] showed an MCC [4] of no less than 1200 µM, a CC50 [5] of 270 µM and a pEC50 (Human alphaherpesvirus 3 [6]) of 7.85. For the same compound, the pEC50 (Human alphaherpesvirus 3 [7]) was 3.77, the MIC [1] was greater than 250 µM and the MIC (Human respirovirus 3) was greater than 250 µM. The MIC [2] was greater than 250 µM, the MIC (Human alphaherpesvirus 2) was 10 µM (≈ 3.33 µg/mL) and the MIC [3] was greater than 250 µM. For the same compound, the MIC (Sindbis virus) was greater than 250 µM, the MIC (Coxsackievirus B4) was greater than 250 µM and the MIC (Punta Toro virus) was greater than 250 µM.

With Nc1nc2c(ncn2COCCO)c(=O)[nH]1 [ACYCLOVIR] the MCC [4] was greater than 1780 µM, the CC50 [5] was 545 µM and the MIC (Human alphaherpesvirus 2) was 0.4 µM (≈ 0.0901 µg/mL).

For O=C1O/C(=C\Cn2cc3cc(-c4ccc(Br)cc4)oc3nc2=O)C(OCc2ccccc2)=C1OCc1ccccc1, the MCC [4] was no less than 20 µM.

Work on CCCCCCC#Cc1cn(C/C=C2\OC(=O)C(OCc3ccccc3)=C2OCc2ccccc2)c(=O)[nH]c1=O yielded an MCC [4] of 20 µM.

Compound NC(=O)c1ncn([C@@H]2O[C@H](CO)[C@@H](O)[C@H]2O)n1 [RIBAVIRIN] has an MIC [1] greater than 250 µM, an MIC (Human respirovirus 3) of 150 µM (≈ 36.6 µg/mL) and an MIC (Human alphaherpesvirus 1) of 250 µM (≈ 61.1 µg/mL). The MIC [2] was 150 µM (≈ 36.6 µg/mL), the MIC (Human alphaherpesvirus 2) was 250 µM (≈ 61.1 µg/mL) and the MIC [3] was 150 µM (≈ 36.6 µg/mL). It also gave an MIC (Sindbis virus) greater than 250 µM, an MIC (Coxsackievirus B4) greater than 250 µM and an MIC (Punta Toro virus) of 250 µM (≈ 61.1 µg/mL).

With O=C1O/C(=C\Cn2cc(C#Cc3ccc(Br)cc3)c(=O)[nH]c2=O)C(OCc2ccccc2)=C1OCc1ccccc1 the MCC [4] was no less than 4 µM.

Work on CCCCCCc1cc2cn(C/C=C3\OC(=O)C(OCc4ccccc4)=C3OCc3ccccc3)c(=O)nc2o1 yielded an MCC [4] of 100 µM.

In the case of Nc1ccn(C[C@@H](CO)OCP(=O)(O)O)c(=O)n1 [CIDOFOVIR], the MCC [4] was no less than 1270 µM, the CC50 [5] was 133 µM and the pEC50 (Human betaherpesvirus 5 [8]) was 6.17. It also gave a pEC50 (Human betaherpesvirus 5 [9]) of 6.17.

CCCCc1ccc(-c2cc3cn(C/C=C4\OC(=O)C(OCc5ccccc5)=C4OCc4ccccc4)c(=O)nc3o2)cc1 gave an MCC [4] of no less than 20 µM.

CCCCc1ccc(C#Cc2cn(C/C=C3\OC(=O)C(OCc4ccccc4)=C3OCc3ccccc3)c(=O)[nH]c2=O)cc1 gave an MCC [4] of 60 µM.

CCCCCC#Cc1cn(C/C=C2\OC(=O)C(OCc3ccccc3)=C2OCc2ccccc2)c(=O)[nH]c1=O showed an MCC [4] of 20 µM.

For C#CCCCc1cc2cn(C/C=C3\OC(=O)C(OCc4ccccc4)=C3OCc3ccccc3)c(=O)nc2o1, the MCC [4] was greater than 100 µM.

In the case of CCCCCCCCc1cc2cn(C/C=C3\OC(=O)C(OCc4ccccc4)=C3OCc3ccccc3)c(=O)nc2o1, the MCC [4] was 100 µM.

In the case of CCCCCc1ccc(-c2cc3cn(C/C=C4\OC(=O)C(OCc5ccccc5)=C4OCc4ccccc4)c(=O)nc3o2)cc1, the MCC [4] was no less than 20 µM.

C#CCCCC#Cc1cn(C/C=C2\OC(=O)C(OCc3ccccc3)=C2OCc2ccccc2)c(=O)[nH]c1=O showed an MCC [4] of no less than 20 µM.

Work on CCCCCCCCC#Cc1cn(C/C=C2\OC(=O)C(OCc3ccccc3)=C2OCc2ccccc2)c(=O)[nH]c1=O yielded an MCC [4] of 100 µM.

For CCCCCc1ccc(C#Cc2cn(C/C=C3\OC(=O)C(OCc4ccccc4)=C3OCc3ccccc3)c(=O)[nH]c2=O)cc1, the MCC [4] was no less than 4 µM.

In the case of CCCCc1cc2cn(C/C=C3\OC(=O)C(OCc4ccccc4)=C3OCc3ccccc3)c(=O)nc2o1, the MCC [4] was 20 µM.

In the case of CCCCCc1cc2cn(C/C=C3\OC(=O)C(OCc4ccccc4)=C3OCc3ccccc3)c(=O)nc2o1, the MCC [4] was 100 µM.

For Nc1nc2c(ncn2COC(CO)CO)c(=O)[nH]1 [GANCICLOVIR], the MCC [4] was no less than 1580 µM, the CC50 [5] was 262 µM and the pEC50 (Human betaherpesvirus 5 [9]) was 5.59. It also gave an MIC (Human alphaherpesvirus 1) of 0.032 µM (≈ 0.00817 µg/mL) and an MIC (Human alphaherpesvirus 2) of 0.0064 µM (≈ 0.00163 µg/mL).

Cc1ccc(C#Cc2cn(C/C=C3\OC(=O)C(OCc4ccccc4)=C3OCc3ccccc3)c(=O)[nH]c2=O)cc1 showed an MCC [4] of 60 µM.

CCCCC#Cc1cn(C/C=C2\OC(=O)C(OCc3ccccc3)=C2OCc2ccccc2)c(=O)[nH]c1=O showed an MCC [4] of no less than 100 µM.

CCCCCC(O)C#Cc1cn(C/C=C2\OC(=O)C(OCc3ccccc3)=C2OCc2ccccc2)c(=O)[nH]c1=O (stereo unspecified) showed an MCC [4] of no less than 100 µM.
